We go through 14 molecules from ChEMBL document CHEMBL3351968, “Synthesis and analgesic activity of alkylated, reduced and constrained oligoheterocyclic peptidomimetic analogs of Leu-enkephalin” (Bioorg Med Chem Lett, 2014).

A word on the Ki: it is a dissociation constant, usually derived from enzyme kinetics or from competition with a known ligand.

Square brackets hold non-standard residues; d marks the D form. Peptide text beside a SMILES is read from it. ξ: configuration not given here. NMeY = CN[C@@H](Cc1ccc(O)cc1)C(=O)O; NMeF = CN[C@@H](Cc1ccccc1)C(=O)O; ξP = O=C(O)C1CCCN1; Ava = NCCCCC(=O)O

Chain of Mu-type opioid receptor (P33535 whole entry): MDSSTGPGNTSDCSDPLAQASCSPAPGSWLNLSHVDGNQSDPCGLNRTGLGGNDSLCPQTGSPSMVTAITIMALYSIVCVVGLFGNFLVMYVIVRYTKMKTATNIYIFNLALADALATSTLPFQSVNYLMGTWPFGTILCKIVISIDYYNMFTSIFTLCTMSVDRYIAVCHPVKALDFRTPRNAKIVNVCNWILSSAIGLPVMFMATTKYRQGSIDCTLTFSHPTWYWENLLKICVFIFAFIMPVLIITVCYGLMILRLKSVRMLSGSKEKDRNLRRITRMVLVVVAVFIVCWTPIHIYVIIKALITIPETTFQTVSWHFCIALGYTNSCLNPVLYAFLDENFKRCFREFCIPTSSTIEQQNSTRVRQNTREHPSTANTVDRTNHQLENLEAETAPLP
Chain of Kappa-type opioid receptor (P41144 whole entry): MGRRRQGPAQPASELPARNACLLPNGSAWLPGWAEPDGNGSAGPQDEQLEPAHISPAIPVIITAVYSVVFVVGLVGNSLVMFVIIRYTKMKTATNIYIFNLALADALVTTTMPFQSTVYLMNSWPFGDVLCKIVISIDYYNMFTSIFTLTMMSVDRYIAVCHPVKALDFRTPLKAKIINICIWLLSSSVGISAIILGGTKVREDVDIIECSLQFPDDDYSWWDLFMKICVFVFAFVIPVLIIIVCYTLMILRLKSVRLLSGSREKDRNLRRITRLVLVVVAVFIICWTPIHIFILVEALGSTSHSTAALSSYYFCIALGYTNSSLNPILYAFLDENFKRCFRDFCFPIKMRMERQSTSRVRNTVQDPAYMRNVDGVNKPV

The first assay has as its target Mu-type opioid receptor (Rattus norvegicus, UniProt P33535). As to the kind of experiment: Displacement of [3H]DAMGO from mu opioid receptor in rat brain membrane by liquid scintillation counting analysis. It is filed as cell membranes. In short, it runs like this: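 Competitive radioligand binding at the mu (MOR) opioid receptor with [3H]-DAMGO as tracer; affinity expressed as Ki.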
(Loss of bound radioactivity is the signal in a displacement assay; it reports binding, not function.)
`CN[C@@H](Cc1ccc(O)cc1)C(=O)N1CCCC1C(=O)N(C)[C@@H](Cc1ccccc1)C(=O)N[C@@H](CC(C)C)C(N)=O` (stereo partly drawn) (H-[NMeY][ξP][NMeF]L-NH2) came in with a Ki of 2140 nM.

As for `CC(C)C[C@H]1CNC(=N)N1C[C@H](Cc1ccccc1)N(C)CCN1CCN(C[C@H](Cc2ccc(O)cc2)N(C)C)C1=N`, the Ki was determined as 1080 nM.

`CC(C)C[C@H]1CNCCN1C[C@H](Cc1ccccc1)N(C)CCN(C)CCN1CCN(C)[C@@H](Cc2ccc(O)cc2)C1`: the Ki was 2650 nM.

`CC(C)C[C@H](NC(=O)[C@H](Cc1ccccc1)N(C)C(=O)CCCCNC(=O)[C@@H](N)Cc1ccc(O)cc1)C(N)=O` (H-Y[Ava][NMeF]L-NH2) yielded a Ki of 38900 nM.

The molecule `CN[C@H](CNCC(=O)N(C)CCN(C)[C@H](CN[C@H](CN)CC(C)C)Cc1ccccc1)Cc1ccc(O)cc1` returned an inhibition constant Ki of 1500 nM.

As for `CC(C)C[C@H]1CNC(=S)N1C[C@H](Cc1ccccc1)N(C)CCN(C)CCN1C[C@H](Cc2ccc(O)cc2)N(C)C1=S`, the Ki is 7110 nM.

As to `CC(C)C[C@H]1CNC(=S)N1C[C@H](Cc1ccccc1)N(C)C[C@@H]1CCCN1C[C@H](Cc1ccc(O)cc1)N(C)C`, the Ki worked out at 430 nM.

Turning to `CC(C)CC(CN)NCC(Cc1ccccc1)N(C)CCCCCNCC(N)Cc1ccc(O)cc1` (stereo not drawn), the affinity, expressed as Ki, was 1790 nM.

`CC(C)C[C@H]1CNCCN1C[C@H](Cc1ccccc1)N(C)CCN1CCN(C[C@H](Cc2ccc(O)cc2)N(C)C)CC1` yielded a Ki of 1150 nM.

Molecule `CC(C)C[C@H]1CNC(=S)N1C[C@H](Cc1ccccc1)N(C)CCCCCN1C[C@H](Cc2ccc(O)cc2)NC1=S` came in with a Ki of 11000 nM.

Turning to `CC(C)C[C@H]1CNC(=O)C(=O)N1C[C@H](Cc1ccccc1)N(C)CCN(C)CCN1C[C@H](Cc2ccc(O)cc2)N(C)C(=O)C1=O`, the Ki came out at 15200 nM.

In the case of `CC(C)C[C@H]1CNC(=O)C(=O)N1C[C@H](Cc1ccccc1)N(C)C[C@@H]1CCCN1C[C@H](Cc1ccc(O)cc1)N(C)C`, the Ki was determined as 250 nM.

In the case of `CC(C)C[C@@H](CN)NC[C@H](Cc1ccccc1)N(C)C[C@@H]1CCCN1C[C@H](Cc1ccc(O)cc1)N(C)C`, the inhibition constant Ki turned out to be 60 nM.

In turn, `CC(C)C[C@H]1CNC(=S)N1C[C@H](Cc1ccccc1)N(C)CCN1CCN(C[C@H](Cc2ccc(O)cc2)N(C)C)C1=S` gave a Ki of 740 nM.

A further assay has as its target Kappa-type opioid receptor (Cavia porcellus, UniProt P41144). In words: Displacement of [3H]U69593 from kappa opioid receptor in guinea pig cortices membrane by liquid scintillation counting analysis. It is filed as cell membranes. In short, it runs like this:
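Competitive radioligand binding at the kappa (KOR) opioid receptor with [3H]-U69,593 as tracer; affinity expressed as Ki.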
Turning to `CN[C@@H](Cc1ccc(O)cc1)C(=O)N1CCCC1C(=O)N(C)[C@@H](Cc1ccccc1)C(=O)N[C@@H](CC(C)C)C(N)=O` (stereo partly drawn) (H-[NMeY][ξP][NMeF]L-NH2), affinity was put at a Ki of 2.03 µM.

Consider `CC(C)C[C@H]1CNC(=N)N1C[C@H](Cc1ccccc1)N(C)CCN1CCN(C[C@H](Cc2ccc(O)cc2)N(C)C)C1=N`, for which affinity was put at a Ki of 11.3 µM.

Regarding `CC(C)C[C@H]1CNCCN1C[C@H](Cc1ccccc1)N(C)CCN(C)CCN1CCN(C)[C@@H](Cc2ccc(O)cc2)C1`, the inhibitory constant (Ki) worked out at 3.12 µM.

In turn, `CC(C)C[C@H](NC(=O)[C@H](Cc1ccccc1)N(C)C(=O)CCCCNC(=O)[C@@H](N)Cc1ccc(O)cc1)C(N)=O` (H-Y[Ava][NMeF]L-NH2) registered an inhibition constant Ki of 22.5 µM.

Molecule `CN[C@H](CNCC(=O)N(C)CCN(C)[C@H](CN[C@H](CN)CC(C)C)Cc1ccccc1)Cc1ccc(O)cc1` returned an inhibition constant (Ki) of 1.11 µM.

Consider `CC(C)C[C@H]1CNC(=S)N1C[C@H](Cc1ccccc1)N(C)CCN(C)CCN1C[C@H](Cc2ccc(O)cc2)N(C)C1=S`, for which affinity was put at a Ki of 3.42 µM.

The molecule `CC(C)C[C@H]1CNC(=S)N1C[C@H](Cc1ccccc1)N(C)C[C@@H]1CCCN1C[C@H](Cc1ccc(O)cc1)N(C)C` came in with a Ki of 3.32 µM.

The molecule `CC(C)CC(CN)NCC(Cc1ccccc1)N(C)CCCCCNCC(N)Cc1ccc(O)cc1` (stereo not drawn) showed a Ki of 1.62 µM.

Consider `CC(C)C[C@H]1CNCCN1C[C@H](Cc1ccccc1)N(C)CCN1CCN(C[C@H](Cc2ccc(O)cc2)N(C)C)CC1`, for which the inhibition constant (Ki) came to 3.43 µM.

For the molecule `CC(C)C[C@H]1CNC(=S)N1C[C@H](Cc1ccccc1)N(C)CCCCCN1C[C@H](Cc2ccc(O)cc2)NC1=S`, the affinity, expressed as Ki, was 9.48 µM.

`CC(C)C[C@H]1CNC(=O)C(=O)N1C[C@H](Cc1ccccc1)N(C)CCN(C)CCN1C[C@H](Cc2ccc(O)cc2)N(C)C(=O)C1=O` had an inhibition constant Ki of 94.2 µM.

As for `CC(C)C[C@H]1CNC(=O)C(=O)N1C[C@H](Cc1ccccc1)N(C)C[C@@H]1CCCN1C[C@H](Cc1ccc(O)cc1)N(C)C`, the Ki amounted to 10.6 µM.

`CC(C)C[C@@H](CN)NC[C@H](Cc1ccccc1)N(C)C[C@@H]1CCCN1C[C@H](Cc1ccc(O)cc1)N(C)C` came in with an inhibitory constant (Ki) of 1.28 µM.

As for `CC(C)C[C@H]1CNC(=S)N1C[C@H](Cc1ccccc1)N(C)CCN1CCN(C[C@H](Cc2ccc(O)cc2)N(C)C)C1=S`, the affinity corresponds to a Ki of 2.3 µM.
